Laboratory results: ChEMBL document CHEMBL1275417, “Biological activities of novel gyrase inhibitors of the aminocoumarin class” (Antimicrob Agents Chemother, 2008)
Values after ≈ are worked out from the molar mass of the structure shown. Active and inactive are the calls of the source. The rule behind the calls is not given here.

Experiments:
DNA gyrase subunit B = DNA gyrase subunit B (Escherichia coli, UniProt P0AES6); assay: Inhibition of Escherichia coli JM109 DNA gyrase subunit B assessed as ATP hydrolysis by ATPase assay
[1] = molecular target: DNA gyrase subunit A (Escherichia coli K-12) (UniProt P0AES4); assay: Inhibition of Escherichia coli K-12 DNA gyrase A expressed in Escherichia coli DC2 assessed as compound concentration required for => 4-fold induction of luxCDABE operon by reported gene assay
Chain of DNA gyrase subunit A (Escherichia coli K-12) (P0AES4 whole entry, the tested form may be a part): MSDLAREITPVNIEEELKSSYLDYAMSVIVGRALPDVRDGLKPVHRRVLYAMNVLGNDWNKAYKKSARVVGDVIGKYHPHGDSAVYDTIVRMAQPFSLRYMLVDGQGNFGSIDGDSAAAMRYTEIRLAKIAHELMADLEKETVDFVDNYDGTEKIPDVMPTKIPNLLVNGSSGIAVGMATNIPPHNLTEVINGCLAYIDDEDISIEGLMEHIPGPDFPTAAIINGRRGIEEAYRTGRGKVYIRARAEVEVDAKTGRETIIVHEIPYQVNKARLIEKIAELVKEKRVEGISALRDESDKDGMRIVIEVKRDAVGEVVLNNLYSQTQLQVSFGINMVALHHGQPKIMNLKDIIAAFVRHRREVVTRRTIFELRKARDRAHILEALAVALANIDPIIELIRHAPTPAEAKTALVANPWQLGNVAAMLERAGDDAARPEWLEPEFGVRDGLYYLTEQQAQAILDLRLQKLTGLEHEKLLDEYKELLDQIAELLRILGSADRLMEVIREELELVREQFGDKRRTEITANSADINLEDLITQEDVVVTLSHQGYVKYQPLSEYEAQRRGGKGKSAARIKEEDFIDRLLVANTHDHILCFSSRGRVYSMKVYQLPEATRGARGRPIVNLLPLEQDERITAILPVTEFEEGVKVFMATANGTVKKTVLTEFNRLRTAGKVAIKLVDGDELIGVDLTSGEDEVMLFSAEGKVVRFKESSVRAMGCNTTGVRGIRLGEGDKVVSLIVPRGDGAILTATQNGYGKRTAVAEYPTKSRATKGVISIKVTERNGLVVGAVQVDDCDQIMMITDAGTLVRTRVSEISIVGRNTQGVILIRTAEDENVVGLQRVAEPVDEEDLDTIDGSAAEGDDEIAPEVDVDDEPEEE
Summary of the method: (§1)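 E. coli DC2 carrying a gyrA or sulA promoter–luxCDABE (Photorhabdus) fusion plasmid. Grown overnight at 37°C in LB with 2 μg/ml tetracycline, then diluted 1:100 in LB without tetracycline and precultured 1.5 h at 37°C. Compounds were added from DMSO stocks to 1% final DMSO and incubated 5 h at 37°C. Bioluminescence was divided by A595, and induction factor is the treated/untreated ratio. The value is the lowest test concentration giving ≥4-fold induction.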

[2] = molecular target: T1, Cell division inhibitor SulA (Escherichia coli K-12) (UniProt P0AFZ5); assay: Inhibition of Escherichia coli K-12 DNA sulA expressed in Escherichia coli DC2 assessed as compound concentration required for => 4-fold induction of luxCDABE operon by reported gene assay; summary of the method: as §1
T1 sequence (whole entry): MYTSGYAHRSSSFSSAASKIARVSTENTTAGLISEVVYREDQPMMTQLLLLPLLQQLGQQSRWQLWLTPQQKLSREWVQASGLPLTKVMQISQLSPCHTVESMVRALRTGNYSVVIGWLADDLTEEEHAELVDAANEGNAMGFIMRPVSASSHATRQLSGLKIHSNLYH

Staphylococcus aureus [3] = assay: Antibacterial activity against Staphylococcus aureus ATCC 29213 by broth microdilution method; format: functional
Staphylococcus aureus [4] = assay: Antibacterial activity against Staphylococcus aureus ATCC 43300 by broth microdilution method; format: functional
Staphylococcus aureus [5] = assay: Antibacterial activity against Staphylococcus aureus 80CR5 by broth microdilution method; format: functional
Streptococcus pneumoniae [6] = assay: Antibacterial activity against Streptococcus pneumoniae ATCC 49619 by broth microdilution method; format: functional
Streptococcus pneumoniae [7] = assay: Antibacterial activity against Streptococcus pneumoniae SL336-T by broth microdilution method; format: functional
Streptococcus pneumoniae [8] = assay: Antibacterial activity against Streptococcus pneumoniae TUPELO by broth microdilution method; format: functional
Enterococcus faecalis = assay: Antibacterial activity against Enterococcus faecalis ATCC 29212 by broth microdilution method; format: functional
Enterococcus faecium = assay: Antibacterial activity against Enterococcus faecium ATCC 19434 by broth microdilution method; format: functional
Escherichia coli [9] = assay: Antibacterial activity against Escherichia coli ATCC 25922 by broth microdilution method; format: functional
Escherichia coli [10] = assay: Antibacterial activity against Escherichia coli UB1005 by broth microdilution method; format: functional
Escherichia coli [11] = assay: Antibacterial activity against Escherichia coli DC2 by broth microdilution method; format: functional
Klebsiella pneumoniae = assay: Antibacterial activity against Klebsiella pneumoniae ATCC 27736 by broth microdilution method; format: functional
Pseudomonas aeruginosa [12] = assay: Antibacterial activity against Pseudomonas aeruginosa ATCC 27853 by broth microdilution method; format: functional
Pseudomonas aeruginosa [13] = assay: Antibacterial activity against Pseudomonas aeruginosa K799/WT by broth microdilution method; format: functional
Pseudomonas aeruginosa [14] = assay: Antibacterial activity against Pseudomonas aeruginosa K799/61 by broth microdilution method; format: functional
[15] = molecular target: DNA gyrase (Escherichia coli); assay: Inhibition of Escherichia coli JM109 DNA gyrase assessed as DNA triple helix formation by supercoiling assay

SMILES | IC50 (DNA gyrase subunit B) | Activity [1] | Activity [2] | MIC (Staphylococcus aureus [3]) | MIC (Staphylococcus aureus [4]) | MIC (Staphylococcus aureus [5]) | MIC (Streptococcus pneumoniae [6]) | MIC (Streptococcus pneumoniae [7]) | MIC (Streptococcus pneumoniae [8]) | MIC (Enterococcus faecalis) | MIC (Enterococcus faecium) | MIC (Escherichia coli [9]) | MIC (Escherichia coli [10]) | MIC (Escherichia coli [11]) | MIC (Klebsiella pneumoniae) | MIC (Pseudomonas aeruginosa [12]) | MIC (Pseudomonas aeruginosa [13]) | MIC (Pseudomonas aeruginosa [14]) | IC50 [15]
CO[C@@H]1[C@@H](OC(=O)c2ccc(C)[nH]2)[C@@H](O)[C@H](Oc2ccc3c(O)c(NC(=O)/C=C/c4ccccc4)c(=O)oc3c2Cl)OC1(C)C | 90 nM | 6.3 µM | 3.1 µM | 0.25 µg/mL (≈ 0.391 µM) | 1 µg/mL (≈ 1.56 µM) | > 32 µg/mL | 8 µg/mL (≈ 12.5 µM) | 16 µg/mL (≈ 25 µM) | 16 µg/mL (≈ 25 µM) | 16 µg/mL (≈ 25 µM) | > 32 µg/mL | > 32 µg/mL | > 32 µg/mL | 32 µg/mL (≈ 50.1 µM) | > 32 µg/mL | > 32 µg/mL | > 32 µg/mL | 4 µg/mL (≈ 6.26 µM) | 34 nM
CO[C@@H]1[C@@H](OC(=O)c2ccc(C)[nH]2)[C@@H](O)[C@H](Oc2ccc3c(O)c(NC(=O)c4ccc(O)c(NC(=O)C(C)C)c4)c(=O)oc3c2Cl)OC1(C)C | 73 nM | 3.1 µM | 3.1 µM | 2 µg/mL (≈ 2.8 µM) | 4 µg/mL (≈ 5.6 µM) | > 32 µg/mL | 4 µg/mL (≈ 5.6 µM) | 8 µg/mL (≈ 11.2 µM) | 16 µg/mL (≈ 22.4 µM) | 32 µg/mL (≈ 44.8 µM) | > 32 µg/mL | > 32 µg/mL | > 32 µg/mL | 16 µg/mL (≈ 22.4 µM) | > 32 µg/mL | > 32 µg/mL | > 32 µg/mL | 1 µg/mL (≈ 1.4 µM) | 41 nM
CO[C@@H]1[C@@H](OC(=O)c2ccc(C)[nH]2)[C@@H](O)[C@H](Oc2ccc3c(O)c(NC(=O)c4cc(C)c(O)c(C)c4)c(=O)oc3c2)OC1(C)C | 229 nM | > 100 µM | inactive | 4 µg/mL (≈ 6.42 µM) | 4 µg/mL (≈ 6.42 µM) | > 32 µg/mL | 8 µg/mL (≈ 12.8 µM) | 16 µg/mL (≈ 25.7 µM) | 16 µg/mL (≈ 25.7 µM) | 16 µg/mL (≈ 25.7 µM) | > 32 µg/mL | > 32 µg/mL | > 32 µg/mL | > 32 µg/mL | > 32 µg/mL | > 32 µg/mL | > 32 µg/mL | 8 µg/mL (≈ 12.8 µM) | 120 nM
CO[C@@H]1[C@@H](OC(=O)c2ccc(C)[nH]2)[C@@H](O)[C@H](Oc2ccc3c(O)c(NC(=O)c4cc(C)c(O)c(C)c4)c(=O)oc3c2Cl)OC1(C)C | 65 nM | 13 µM | 6.3 µM | 0.125 µg/mL (≈ 0.19 µM) | 0.25 µg/mL (≈ 0.38 µM) | 32 µg/mL (≈ 48.7 µM) | 4 µg/mL (≈ 6.09 µM) | 8 µg/mL (≈ 12.2 µM) | 8 µg/mL (≈ 12.2 µM) | 16 µg/mL (≈ 24.4 µM) | > 32 µg/mL | > 32 µg/mL | > 32 µg/mL | 16 µg/mL (≈ 24.4 µM) | > 32 µg/mL | > 32 µg/mL | > 32 µg/mL | 1 µg/mL (≈ 1.52 µM) | 17 nM
CO[C@@H]1[C@@H](OC(=O)c2ccc(C)[nH]2)[C@@H](O)[C@H](Oc2ccc3c(O)c(NC(=O)c4ccc(N)c(C)c4)c(=O)oc3c2C)OC1(C)C | 152 nM | 25 µM | 50 µM | 1 µg/mL (≈ 1.61 µM) | 1 µg/mL (≈ 1.61 µM) | > 32 µg/mL | 4 µg/mL (≈ 6.43 µM) | 4 µg/mL (≈ 6.43 µM) | 4 µg/mL (≈ 6.43 µM) | 8 µg/mL (≈ 12.9 µM) | > 32 µg/mL | > 32 µg/mL | > 32 µg/mL | > 32 µg/mL | > 32 µg/mL | > 32 µg/mL | > 32 µg/mL | 4 µg/mL (≈ 6.43 µM) | 44 nM
CO[C@@H]1[C@@H](OC(N)=O)[C@@H](O)[C@H](Oc2ccc3c(O)c(NC(=O)c4ccc(O)c(CC=C(C)C)c4)c(=O)oc3c2C)OC1(C)C [NOVOBIOCIN] |  | 3.1 µM | 6.3 µM | 0.25 µg/mL (≈ 0.408 µM) | 0.25 µg/mL (≈ 0.408 µM) | > 32 µg/mL | 1 µg/mL (≈ 1.63 µM) | 2 µg/mL (≈ 3.26 µM) | 2 µg/mL (≈ 3.26 µM) | > 32 µg/mL | > 32 µg/mL | > 32 µg/mL | > 32 µg/mL | 4 µg/mL (≈ 6.53 µM) | > 32 µg/mL | > 32 µg/mL | > 32 µg/mL | 1 µg/mL (≈ 1.63 µM) | 
COc1cc(/C=C/C(=O)Nc2c(O)c3ccc(O[C@@H]4OC(C)(C)[C@H](OC)[C@@H](OC(=O)c5ccc(C)[nH]5)[C@H]4O)c(Cl)c3oc2=O)ccc1O | 263 nM | 6.3 µM | 3.1 µM | 0.5 µg/mL (≈ 0.73 µM) | 0.5 µg/mL (≈ 0.73 µM) | > 32 µg/mL | 8 µg/mL (≈ 11.7 µM) | 8 µg/mL (≈ 11.7 µM) | 16 µg/mL (≈ 23.4 µM) | 32 µg/mL (≈ 46.7 µM) | > 32 µg/mL | > 32 µg/mL | > 32 µg/mL | 16 µg/mL (≈ 23.4 µM) | > 32 µg/mL | > 32 µg/mL | > 32 µg/mL | 2 µg/mL (≈ 2.92 µM) | 43 nM
COc1cc(C(=O)Nc2c(O)c3ccc(O[C@@H]4OC(C)(C)[C@H](OC)[C@@H](OC(=O)c5ccc(C)[nH]5)[C@H]4O)c(C)c3oc2=O)ccc1O | 86 nM | 12.5 µM | 12.5 µM | ≤ 0.06 µg/mL | 0.25 µg/mL (≈ 0.391 µM) | > 32 µg/mL | 1 µg/mL (≈ 1.57 µM) | 2 µg/mL (≈ 3.13 µM) | 4 µg/mL (≈ 6.26 µM) | 8 µg/mL (≈ 12.5 µM) | > 32 µg/mL | > 32 µg/mL | > 32 µg/mL | 16 µg/mL (≈ 25.1 µM) | > 32 µg/mL | > 32 µg/mL | > 32 µg/mL | 2 µg/mL (≈ 3.13 µM) | 25 nM
CO[C@@H]1[C@@H](OC(=O)c2ccc(C)[nH]2)[C@@H](O)[C@H](Oc2ccc3c(O)c(NC(=O)c4ccc(O)c(CC=C(C)C)c4)c(=O)oc3c2Cl)OC1(C)C [CHLOROBIOCIN] |  | 1.6 µM | < 1 µM | ≤ 0.06 µg/mL | ≤ 0.06 µg/mL | 4 µg/mL (≈ 5.74 µM) | 0.25 µg/mL (≈ 0.359 µM) | 1 µg/mL (≈ 1.43 µM) | 1 µg/mL (≈ 1.43 µM) | 4 µg/mL (≈ 5.74 µM) | > 32 µg/mL | 32 µg/mL (≈ 45.9 µM) | > 32 µg/mL | 2 µg/mL (≈ 2.87 µM) | 16 µg/mL (≈ 23 µM) | 8 µg/mL (≈ 11.5 µM) | 16 µg/mL (≈ 23 µM) | ≤ 0.06 µg/mL | 
